Results from ChEMBL document CHEMBL4513216, “Probing the Open Global Health Chemical Diversity Library for Multistage-Active Starting Points for Next-Generation Antimalarials” (ACS Infect Dis, 2020).

assay: Toxicity liver stage against HepG2, at 10uM; type: cell-based; design: test concentration 10 uM, cell line HepG2-A16-CD81EGFP; conditions: human, HepG2-A16-CD81EGFP cells; read-out: INHIBITION
In short: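 Uninfected HepG2-A16-CD81EGFP cells, 3 × 10^3 per well, 1536-well, plated on prespotted compound at 10 μM final, parasite-free screening media added to match infected plates; puromycin 10 μM positive, DMSO 0.5% negative; run in parallel with 48 h PbLuc assay at 37 °C, 5% CO2; viability by CellTiter-Glo luminescence, normalized to controls.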

| Compound | cytotoxicity at 10 µM [%] |
| --- | --- |
| N#Cc1cccnc1N1CCN(C(=O)c2cccs2)CC1 | 10.4 |
| O=C(N1CCCCC1)N1CCN(CC(O)c2ccc(F)cc2)CC1 (configuration not stated) | -8.85 |
| Cc1cc(C)c2cc(C(=O)N3CCN(Cc4ccco4)CC3)[nH]c2c1 | -51.4 |
| CC1CCN(C(=O)c2ccnc(-n3cncn3)c2)c2ccccc21 (configuration not stated) | 13 |
| O=C(N[C@@H]1CNCCC[C@H]1O)c1ccc(OCCN2CCCC2)cc1 | -0.155 |
| OC[C@@H]1CN2CCN(c3ccccn3)C[C@@H]2[C@H]1c1ccccc1 | -2.41 |
| CNC(=O)[C@@H]1[C@H]2CN(Cc3ccoc3)CCN2C[C@H]1c1ccccc1 | 4.06 |
| CC(C)(C)OC(=O)N1CC(=O)N(CCc2ccccc2)CC(O)C1 (configuration not stated) | -12.9 |
| CC(C)C1SCC(=O)Nc2c1cnn2-c1ccc(F)cc1 (configuration not stated) | 1.23 |
| Cn1cnc2cc(CCC(=O)Nc3n[nH]c(C4CCCO4)n3)ccc21 (configuration not stated) | -0.863 |
| COc1ccc(NC(=O)Cn2nc(C)c(C(C)=O)c2C)cc1 | -3.66 |
| CCOc1nn(CC)cc1-c1nnc(SCc2cccnc2)n1CC | -0.244 |
| COc1ccc(C(=O)NCc2ccco2)nn1 | -2.14 |
| CC(=O)N1CC2(CCN(C(=O)c3cccc4[nH]ccc34)CC2)C1 | -138 |
| CS(=O)(=O)N1CC(c2nc[nH]n2)c2cc(C(=O)NC3CC3)ccc21 (configuration not stated) | -158 |
| Cc1noc(C)c1C(=O)N1C[C@@H]2CCCO[C@@H]2[C@H](N(C)C)C1 | 9.85 |
| CC(C)NC(=O)c1ccc2nnc(C3CCN(C(=O)NC(C)C)C3)n2c1 (configuration not stated) | -5.42 |
| O=S(=O)(c1cccs1)N1CCN2C[C@H](OCC3CC3)C[C@H]2C1 | 11.9 |
| O=C(Cn1cc(C(=O)O)ccc1=O)Nc1cc(F)ccc1F | 0.687 |
| CC(C)n1ncc2c1NC(=O)CC2c1ccccc1Cl (configuration not stated) | 33.5 |
| Cn1c(=O)[nH]c(=O)n2c(CC(=O)Nc3c(Cl)cccc3Cl)cnc12 | 8.52 |
| O=C(Cc1c(F)cccc1F)N1CCN(CC(=O)N2CCCC2)CC1 | 4.57 |
| CCS(=O)(=O)N1CCC2(CC(=O)N(c3cccc(C)c3)C2)C1 (configuration not stated) | -7.79 |

| Compound | cytotoxicity at 10 µM [%] |
| --- | --- |
| CCn1ncc(Nc2[nH]cnc3nc(C)nc2-3)c1C | 3.26 |
| CCc1noc(C2CCCCN2C(=O)c2cccs2)n1 (configuration not stated) | 6.5 |
| CCn1ncc(NC(=O)CCn2ncc3c(Cl)cccc32)c1C | 7.74 |
| CSc1ncnc(NCc2ccco2)c1C#N | 0.0868 |
| CNC(=O)C1CN(C(=O)c2cccnc2)CCN(S(C)(=O)=O)C1 (configuration not stated) | 1.45 |
| Cn1cc(-c2ccc(C3CCCCN3Cc3cccnc3)cn2)cn1 (configuration not stated) | 11.6 |
| CN(C)Cc1cnc(CC2CCN(CCc3ccccc3)CC2)cn1 | -6.07 |
| Cc1ccc2nc(CN(Cc3ccc(C#N)cc3)C(C)C)cc(=O)n2c1 | 21.1 |
| Cc1sc(NC(=O)CN(C)CCOc2cccc(F)c2)c(C)c1C | 4.21 |
| CNC(=O)Cc1ccc(NC(=O)NC2(c3cccc(F)c3)CC2)cc1 | 5.74 |
| N#Cc1cn(C2CC2)c(=O)n(Cc2cc(-c3cccs3)on2)c1=O | 0.38 |
| NC(=O)CSCC(=O)NC1(c2cccc(Br)c2)CC1 | -13.9 |
| CN(Cc1nnc2ccccn12)C(=O)CCNC(=O)C(C)(C)C | 12.5 |
| CNC(=O)COc1c(F)cc(Br)cc1C(C)=O | 1.44 |
| COCCN(Cc1ccccn1)C(=O)Nc1cccnc1-n1cccn1 | 1.06 |
| Cn1cc(CNC(=O)c2cc3c(s2)CCCCC3)cn1 | -12 |
| Cc1cc(C)c(CNC(=O)N2CCC(N3CCCC3)CC2)c(=O)[nH]1 | -3.52 |
| CCN1CC(C(=O)NC(C)(C)C)CC1=O (configuration not stated) | -2.91 |
| COc1ccc(OCC(O)CN2CCN(c3nccs3)CC2)cc1 (configuration not stated) | -3.82 |
| CN(C(=O)Cc1ccc(NC(=O)NC2CC2)cc1)c1ccccc1 | 6.35 |
| COc1cccc2[nH]cc(CCNC(=O)N3CCCC3CO)c12 (configuration not stated) | -10.1 |
| c1ccc(-c2noc(CN3CCc4c(ncn4C4CC4)C3)n2)nc1 | -5.11 |
| Cc1cccc(N(CCC(N)=O)C(=O)c2cc(-n3cccn3)ccn2)c1 | -1.5 |

| Compound | cytotoxicity at 10 µM [%] |
| --- | --- |
| Cc1ccc(C(=O)N2CCCCC2CNC(N)=O)s1 (configuration not stated) | -0.519 |
| Cc1cccc(OCC(=O)N(C)C2CCN(CC3CCOC3)CC2)c1 (configuration not stated) | -6.22 |
| CC(C)c1cccc(NC(=O)N2CC(N(C)C)C2)c1 | 9.12 |
| COCCC(Cc1cccc(Br)c1)C(=O)O (configuration not stated) | 9.21 |
| Cc1cc(C(C)NC(=O)CCN2C(=O)c3ccccc3C2=O)c(C)o1 (configuration not stated) | -7.82 |
| CSCCC(NC(=O)c1ccco1)C(=O)N(C)Cc1ccsc1 (configuration not stated) | -0.0681 |
| Cc1noc(C)c1CNC(=O)N1Cc2ccccc2N(C)CC1C (configuration not stated) | -2.42 |
| CCN(C(=O)CCc1ccccc1)C1CC(=O)NC1=O (configuration not stated) | -7.32 |
| Cc1cnn(C2CN(Cc3noc(-c4ccccc4)n3)C2)c1 | -1.52 |
| CCOc1cc(NC(=O)NCCn2cnnc2CC)ccc1C | -7.37 |
| Cc1ccc2nc(NCCCN3CCCCCC3=O)n(C)c(=O)c2c1 | 7.04 |
| COC(=O)CNC(=O)CCCn1cnc2ccccc2c1=O | -7.48 |
| CC(=O)NC1CCN(c2ccc(C#N)cc2C(F)(F)F)CC1 | 0.536 |
| CCC(C(=O)N1CCCN(CCN(C)C)CC1)N1CCCC1=O (configuration not stated) | 4.38 |
| CNC(=O)C1CCCCN1C(=O)C1CCN(S(C)(=O)=O)CC1 (configuration not stated) | 6.03 |
| C[C@@H]1CN(C(=O)c2cccn2C)C[C@]12CCN(c1ccsc1)C2=O | -83.8 |
| Cc1noc(-c2ccc(N3CCN(Cc4nccn4C)CC3)nc2)n1 | 3.19 |
| COc1ccc(CN(C)C2CCN(C(=O)C(C)C)CC2)c2cccnc12 | 12.5 |
| CN(Cc1ccccc1)c1ncccc1CNC(=O)c1ccnn1C | -1.37 |
| CCC[C@@H]1CN(C(=O)c2ccccc2C(C)=O)C[C@H]1N(C)C | -0.254 |
| CCc1nc(CNC(=O)c2ccc(C(C)N3CCCCC3)o2)cc(=O)[nH]1 (configuration not stated) | -13.6 |
| O=C1CC(NCc2cnc(-c3cccs3)nc2)CN1c1ccccc1 (configuration not stated) | 1.58 |
| COCc1ncn(Cc2nc(-c3ccc(OC)cc3F)oc2C)n1 | -92.7 |

| Compound | cytotoxicity at 10 µM [%] |
| --- | --- |
| CSCc1nc(CNC(=O)C2CCCN(C(=O)N(C)C)C2)cs1 (configuration not stated) | -3.99 |
| CCCn1cc(-c2cc(C(=O)N(C)C)c3ccc(C)cc3n2)cn1 | 4.99 |
| O=C1O[C@@H]2CN(c3cnccn3)C[C@@H]2N1CCCc1ccc(F)cc1 | -3.94 |
| O=C(Cn1ccnc1)N(CCO)CCSc1ccc(Cl)cc1 | 4.38 |
| COc1cc2c(cc1OC)CN(C(C(=O)O)c1c(C)nn(C)c1C)CC2 (configuration not stated) | -3.14 |
| O=C(NCCN1CCCCC1)c1cccc(Cl)c1Cl | 6.04 |
| CC(=O)N(C)C1CCN(c2ncc3c(n2)CCN3c2ccccc2)C1 (configuration not stated) | -9.62 |
| COCC1CCN(C(=O)c2cccc(S(=O)(=O)NC3CCCC3)c2)C1 (configuration not stated) | 10.8 |
| COc1cc(C)c(CN2CCC3(CC2)C(C(=O)O)CC(=O)N3C)cc1C (configuration not stated) | -8.58 |
| COCC(=O)N1CCC(c2cc(C(F)(F)F)n3ccnc3n2)CC1 | 1.44 |
| CC(=O)NCCNC(=O)CN1CCOC(Cn2cccn2)C1 (configuration not stated) | -7.6 |
| N#Cc1ccc(CN2CCCC2Cn2cccn2)cc1 (configuration not stated) | -2.96 |
| COc1ccc(C(O)CNC(=O)NCc2nc(C)cs2)cc1 (configuration not stated) | -3.54 |
| CCc1nc(C2CCCN(C(=O)c3cccnc3O)C2)no1 (configuration not stated) | -3.54 |
| Cc1cc(CN2CCCC2Cn2cccn2)no1 (configuration not stated) | -4.36 |
| N#Cc1cn(C2CC2)c(=O)n(CC(O)c2ccc(Cl)cc2)c1=O (configuration not stated) | -5.78 |
| Cc1cc(C)c(CNC(=O)N2CCN(c3ccccn3)CC2)c(=O)[nH]1 | -9.95 |
| O=C(COC1CCCC1)Nc1ncn(CC(=O)N2CCCCCC2)n1 | -8.16 |
| Cn1cc(C2CCCN2C(=O)CCCc2cccs2)cn1 (configuration not stated) | -2.12 |
| Cn1cnnc1C1CCN(C(=O)c2cc3c(s2)CCC3)CC1 | -10 |
| CC(=O)c1cccc(OCC(=O)NS(=O)(=O)c2ccc(Br)s2)c1 | -19.4 |
| Cc1cc(CN(C)C(=O)c2ccc(N(C)C)nc2)no1 | -5.4 |
| COc1ccccc1N1CCN(C(=O)NC(C)c2nncn2C)CC1 (configuration not stated) | -4.23 |

| Compound | cytotoxicity at 10 µM [%] |
| --- | --- |
| Cc1cnn(CC2CCCN2Cc2noc(C)n2)c1 (configuration not stated) | 0.742 |
| CCc1ccc(NS(=O)(=O)c2cc3c(c(C(=O)O)c2)OCCO3)cc1 | -13.9 |
| Cn1ccnc1COc1ccc(CO)cc1 | -5.05 |
| Cn1ccnc1CN1CCN(CC(O)c2ccc(F)c(F)c2)CC1 (configuration not stated) | -12.9 |
| CCn1ccnc1CNCC1CCCN1c1cc(NC)ncn1 (configuration not stated) | 3.37 |
| OC(CNCCn1cccn1)c1ccc(F)c(F)c1 (configuration not stated) | 2.05 |
| CC(OCC1CC1)C(=O)N1CCCN(Cc2nccn2C)CC1 (configuration not stated) | 2.48 |
| c1ccc(Cn2ccnc2CN2CCOC(Cn3cccn3)C2)cc1 (configuration not stated) | -3.78 |
| CCN1CCN(C(=O)c2cnn(-c3ccccc3Cl)c2)CC1 | -11.5 |
| Cc1nc(-c2ccccc2)n(CC(=O)NCC(C)C)n1 | -2.97 |
| COc1ccccc1CC1CCCN(CCC#N)C1 (configuration not stated) | 1.73 |
| O=C(C1CC1)N1CCC2(CC1)CNc1ccc(F)cc12 | 11 |
| COc1ccccc1C(=O)N1CCNCC1C(N)=O (configuration not stated) | 1.96 |
| Cn1nc(C#N)c2c1CN(C(=O)c1cccnc1)CCC2 | 2.22 |
| COCC1CN(Cc2ccc(F)cc2)Cc2nn(C)cc21 (configuration not stated) | -81.4 |
| CC(C)Oc1ncnc2c1CCN(Cc1ccoc1)CC2 | 2.56 |
| CC(C)C(=O)N1CCC2(CCN2CC2CC2)C1 (configuration not stated) | 8.98 |
| COCCN1CCC2(CCN(CC3CC3)CC2)C1=O | 7.55 |
| COCCN1CCO[C@@H]2CN(C(=O)Cc3ccc(F)cc3)CC[C@@H]2C1 | 7.07 |
| CCn1cc2c(n1)CN(S(=O)(=O)c1cccnc1)CC2COC (configuration not stated) | 5.74 |
